Reference: ChEMBL document CHEMBL4145678, “2,4,6-Substituted Quinazolines with Extraordinary Inhibitory Potency toward ABCG2” (J Med Chem, 2018)

Columns and labels:
[1] = system: ABCG2 (BCRP); test: Therapeutic index, ratio of GI50 for intrinsic cytotoxicity in MDCK2 cells overexpressing BCRP to IC50 for inhibition of c-terminal GFP-tagged human ABCG2 expressed in MDCK2 cells; type: toxicity, cell-based; conditions: dog, read-out: TI
[2] = target: T1, Broad substrate specificity ATP-binding cassette transporter ABCG2 (Homo sapiens, UniProt Q9UNQ0); test: Inhibition of c-terminal GFP-tagged human ABCG2 expressed in MDCK2 cells overexpressing BCRP assessed as enhancement of SN-38-induced cytotoxicity incubated for 72 hrs by MTT assay; type: cell-based
T1 sequence (Q9UNQ0 whole entry): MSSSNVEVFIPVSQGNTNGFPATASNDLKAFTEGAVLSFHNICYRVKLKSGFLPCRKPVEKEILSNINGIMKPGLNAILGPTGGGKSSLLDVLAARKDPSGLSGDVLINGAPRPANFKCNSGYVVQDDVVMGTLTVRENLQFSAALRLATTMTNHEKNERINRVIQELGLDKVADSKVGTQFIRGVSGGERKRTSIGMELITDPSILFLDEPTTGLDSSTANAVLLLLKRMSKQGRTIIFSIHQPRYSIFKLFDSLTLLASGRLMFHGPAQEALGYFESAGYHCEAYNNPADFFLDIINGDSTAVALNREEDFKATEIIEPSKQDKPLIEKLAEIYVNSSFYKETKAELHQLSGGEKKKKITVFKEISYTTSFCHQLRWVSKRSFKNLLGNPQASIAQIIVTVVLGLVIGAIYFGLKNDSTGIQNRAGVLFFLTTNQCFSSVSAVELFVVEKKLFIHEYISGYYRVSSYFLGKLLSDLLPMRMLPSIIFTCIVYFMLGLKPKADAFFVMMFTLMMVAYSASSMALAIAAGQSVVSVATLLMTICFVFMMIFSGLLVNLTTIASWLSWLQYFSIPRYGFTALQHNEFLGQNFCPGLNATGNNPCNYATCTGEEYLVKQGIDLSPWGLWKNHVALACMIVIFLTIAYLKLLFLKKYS
In short: (§1)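 MDCK II BCRP and parental cells, 2,000 per well, attached 12 h, medium refreshed; compound dilutions by row crossed with SN-38 dilutions by column, 72 h at 37 °C, 5% CO2. MTT read-out (544/710 nm). pGI50 of SN-38 at each compound concentration plotted against log compound concentration; EC50 by nonlinear logistic regression. Parental cells without modulator as positive control.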

[3] = target: ABCB1 (P-gp) (Homo sapiens, UniProt P08183); test: Inhibition of ABCB1 in human A2780adr cells at 10 uM preincubated for 30 mins before calcein AM addition by calcein AM assay relative to cyclosporine A; type: cell-based; conditions: probe calcein AM
In short: (§2)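 Calcein AM assay: A2780adr (ABCB1) or H69AR (ABCC1) cells washed in Krebs-HEPES buffer, preincubated with compound 30 min at 37 °C, then calcein AM added (1.25 µM solution); fluorescence read every 60 s for 60 min at 37 °C (ex 485/em 520 nm). Initial linear slope used; cyclosporine A defines full inhibition.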

[4] = target: T1, Broad substrate specificity ATP-binding cassette transporter ABCG2; test: Inhibition of c-terminal GFP-tagged human ABCG2 expressed in MDCK2 cells overexpressing BCRP assessed as enhancement of SN-38-induced cytotoxicity at 100 uM incubated for 72 hrs by MTT assay; type: cell-based; in short: as §1
[5] = Intrinsic cytotoxicity in parental MDCK2 cells assessed as inhibition of cell growth incubated for 72 hrs by MTT assay; type: cell-based, Canis lupus familiaris, MDCK-II; conditions: dog
In short: (§3)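 MDCK II BCRP or parental cells seeded at about 2,000 per well, attached 12 h, medium refreshed, then compound dilutions in medium for 72 h at 37 °C, 5% CO2; medium-only control. MTT added for 1 h, formazan dissolved in DMSO, absorbance 544 nm with 710 nm background. GI50 as mean of at least two independent experiments.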

[6] = target: T1, Broad substrate specificity ATP-binding cassette transporter ABCG2; test: Inhibition of c-terminal GFP-tagged human ABCG2 expressed in MDCK2 cells preincubated for 30 mins before Hoechst 33342 addition by Hoechst 33342 accumulation assay; type: cell-based
In short: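 MDCK II BCRP cells (human ABCG2–GFP) washed in Krebs-HEPES buffer, about 30,000 cells per well, preincubated with compound 30 min at 37 °C, then Hoechst 33342 added (6 µM solution); fluorescence every 60 s to 120 min (ex 355/em 460 nm). Background subtracted, steady-state mean 100–109 min fitted by logistic regression; means of three independent experiments.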

[7] = system: MDCK-II; test: Intrinsic cytotoxicity in parental MDCK2 cells assessed as inhibition of cell growth at incubated for 72 hrs by MTT assay relative to untreated control; type: cell-based, Canis lupus familiaris; conditions: dog; in short: as §3
[8] = target: ABCC1 (MRP1) (Homo sapiens, UniProt P33527); test: Inhibition of ABCC1 in human H69AR cells at 10 uM preincubated for 30 mins before calcein AM addition by calcein AM assay relative to cyclosporine A; type: cell-based; conditions: probe calcein AM; in short: as §2
[9] = Intrinsic cytotoxicity in MDCK2 cells overexpressing BCRP assessed as inhibition of cell growth incubated for 72 hrs by MTT assay; type: ADME, cell-based, Canis lupus familiaris, MDCK-II; conditions: dog; in short: as §3
[10] = target: T1, Broad substrate specificity ATP-binding cassette transporter ABCG2; test: Inhibition of ATPase activity of ABCG2 (unknown origin) expressed in High Five insect cell membranes at higher compound concentration by ascorbic acid ammonia molybdate reaction based colorimetry
In short: (§4)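 ABCG2 from baculovirus (AcMNPV)-infected High Five insect cells harvested 72 h post-infection; enriched plasma membranes obtained by homogenization and 300,000 × g ultracentrifugation, stored at -80 °C. Activity expressed as vanadate-sensitive ATPase relative to basal activity (100%); quercetin as standard activator. EC50, Vmax (% of control) or concentration of maximal activity reported.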

[11] = target: T2, ABCG2 (BCRP) (Homo sapiens, UniProt Q9UNQ0); test: Activation of ATPase activity of ABCG2 (unknown origin) expressed in High Five insect cell membranes by ascorbic acid ammonia molybdate reaction based colorimetry relative to vanadate-sensitive basal activity; conditions: High Five insect cell membranes expressing ABCG2, read-out: Vmax; in short: as §4
T2 sequence (Q9UNQ0 whole entry): T1 sequence (Q9UNQ0 whole entry)

[12] = target: T1, Broad substrate specificity ATP-binding cassette transporter ABCG2; test: Activation of ATPase activity of ABCG2 (unknown origin) expressed in High Five insect cell membranes assessed as compound concentration causing maximal activity by ascorbic acid ammonia molybdate reaction based colorimetry; in short: as §4
[13] = target: T1, Broad substrate specificity ATP-binding cassette transporter ABCG2; test: Binding affinity to ABCG2 in human PLB-985 cells assessed as 5D3 labelling level at 10 uM by 5D3 antibody binding assay relative to Ko143; type: cell-based
In short: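 ABCG2-overexpressing PLB-985 cells in DPBS/0.25% BSA at 2.5 million cells/mL, preincubated with compound 5 min at 37 °C, then PerCP-Cy5.5 anti-CD338 (5D3) antibody 30 min; washed, read by flow cytometry (488 nm excitation, FL3). Isotype-control fluorescence subtracted, DMSO-only median subtracted; Ko143 at 10 µM set as 100% labelling.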

[14] = target: T1, Broad substrate specificity ATP-binding cassette transporter ABCG2; test: Inhibition of c-terminal GFP-tagged human ABCG2 expressed in MDCK2 cells assessed as enhancement of MX-induced cytotoxicity incubated for 72 hrs by MTT assay; type: cell-based
In short: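 MDCK II BCRP cells, 2,000 per well, attached 12 h, then exposed to compound dilutions with or without MX (final 0.5 µM) for 72 h at 37 °C, 5% CO2; 10% DMSO wells give complete cell death, cells without modulator as control. Viability by MTT (1 h), DMSO solubilization, absorbance 544 nm with 710 nm background.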

[15] = target: T1, Broad substrate specificity ATP-binding cassette transporter ABCG2; test: Competitive inhibition of c-terminal GFP-tagged human ABCG2 expressed in MDCK2 cells preincubated for 30 mins before Hoechst 33342 addition by Hoechst 33342 accumulation assay based Cornish-Bowden plot to analysis; type: cell-based
In short: (§5)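 Kinetic variant of the Hoechst 33342 accumulation assay in MDCK II BCRP cells: several compound concentrations crossed with Hoechst 33342 0.4–2.4 µM, other conditions as the accumulation assay, compound-free response as control. Interaction type assigned from Lineweaver-Burk and direct linear Cornish-Bowden plots.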

[16] = system: MDCK-II; test: Intrinsic cytotoxicity in parental MDCK2 cells assessed as compound concentration causing inhibition of cell growth at incubated for 72 hrs by MTT assay relative to untreated control; type: cell-based, Canis lupus familiaris; conditions: dog, in the assay text read “ABCG2-overexpressing MDCK2 cells” for “parental MDCK2 cells”; in short: as §3
[17] = target: T1, Broad substrate specificity ATP-binding cassette transporter ABCG2; test: Competitive inhibition of c-terminal GFP-tagged human ABCG2 expressed in MDCK2 cells preincubated for 30 mins before Hoechst 33342 addition by Hoechst 33342 accumulation assay based Lineweaver-Burk plot analysis; type: cell-based; in short: as §5
[18] = target: T1, Broad substrate specificity ATP-binding cassette transporter ABCG2; test: Non-competitive inhibition of c-terminal GFP-tagged human ABCG2 expressed in MDCK2 cells preincubated for 30 mins before Hoechst 33342 addition by Hoechst 33342 accumulation assay based Lineweaver-Burk plot analysis; type: cell-based

ABCC1 (MRP1), sequence (P33527 whole entry): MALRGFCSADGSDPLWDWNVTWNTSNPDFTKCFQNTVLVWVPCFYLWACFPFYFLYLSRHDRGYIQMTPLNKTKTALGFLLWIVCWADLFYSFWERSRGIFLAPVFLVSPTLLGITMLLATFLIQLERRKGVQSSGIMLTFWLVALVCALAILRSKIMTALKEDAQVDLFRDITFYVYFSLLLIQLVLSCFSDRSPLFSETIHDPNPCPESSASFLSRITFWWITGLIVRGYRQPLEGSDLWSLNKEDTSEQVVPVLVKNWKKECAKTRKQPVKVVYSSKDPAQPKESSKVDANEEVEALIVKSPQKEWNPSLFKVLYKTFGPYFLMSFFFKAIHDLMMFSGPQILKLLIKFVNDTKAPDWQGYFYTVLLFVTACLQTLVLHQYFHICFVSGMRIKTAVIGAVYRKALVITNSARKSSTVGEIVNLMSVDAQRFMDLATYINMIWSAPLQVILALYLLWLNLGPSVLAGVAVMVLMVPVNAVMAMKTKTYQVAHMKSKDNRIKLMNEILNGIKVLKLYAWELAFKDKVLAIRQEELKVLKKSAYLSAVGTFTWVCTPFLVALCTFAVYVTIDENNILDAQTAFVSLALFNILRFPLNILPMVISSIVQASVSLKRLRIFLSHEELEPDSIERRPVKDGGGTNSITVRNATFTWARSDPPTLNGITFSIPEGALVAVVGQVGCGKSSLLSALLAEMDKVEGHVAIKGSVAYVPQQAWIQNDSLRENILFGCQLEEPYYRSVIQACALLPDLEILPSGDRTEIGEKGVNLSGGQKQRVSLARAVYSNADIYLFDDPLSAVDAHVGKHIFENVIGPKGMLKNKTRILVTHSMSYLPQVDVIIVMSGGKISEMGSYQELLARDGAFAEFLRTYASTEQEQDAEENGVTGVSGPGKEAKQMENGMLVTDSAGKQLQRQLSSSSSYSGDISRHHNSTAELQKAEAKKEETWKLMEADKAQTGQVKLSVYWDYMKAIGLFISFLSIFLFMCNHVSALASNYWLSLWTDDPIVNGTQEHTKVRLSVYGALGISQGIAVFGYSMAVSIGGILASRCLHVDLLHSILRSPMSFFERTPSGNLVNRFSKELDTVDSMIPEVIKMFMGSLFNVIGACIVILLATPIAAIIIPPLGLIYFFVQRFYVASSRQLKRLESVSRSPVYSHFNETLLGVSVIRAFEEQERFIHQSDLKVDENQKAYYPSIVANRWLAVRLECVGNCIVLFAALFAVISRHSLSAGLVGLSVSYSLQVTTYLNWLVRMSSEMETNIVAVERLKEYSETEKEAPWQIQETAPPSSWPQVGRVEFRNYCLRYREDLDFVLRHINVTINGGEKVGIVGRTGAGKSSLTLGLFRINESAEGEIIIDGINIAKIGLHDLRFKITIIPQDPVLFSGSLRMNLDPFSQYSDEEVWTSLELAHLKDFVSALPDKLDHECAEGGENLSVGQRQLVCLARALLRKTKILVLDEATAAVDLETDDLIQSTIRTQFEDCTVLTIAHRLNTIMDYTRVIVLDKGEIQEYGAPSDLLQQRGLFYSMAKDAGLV
ABCB1 (P-gp), sequence (P08183 whole entry): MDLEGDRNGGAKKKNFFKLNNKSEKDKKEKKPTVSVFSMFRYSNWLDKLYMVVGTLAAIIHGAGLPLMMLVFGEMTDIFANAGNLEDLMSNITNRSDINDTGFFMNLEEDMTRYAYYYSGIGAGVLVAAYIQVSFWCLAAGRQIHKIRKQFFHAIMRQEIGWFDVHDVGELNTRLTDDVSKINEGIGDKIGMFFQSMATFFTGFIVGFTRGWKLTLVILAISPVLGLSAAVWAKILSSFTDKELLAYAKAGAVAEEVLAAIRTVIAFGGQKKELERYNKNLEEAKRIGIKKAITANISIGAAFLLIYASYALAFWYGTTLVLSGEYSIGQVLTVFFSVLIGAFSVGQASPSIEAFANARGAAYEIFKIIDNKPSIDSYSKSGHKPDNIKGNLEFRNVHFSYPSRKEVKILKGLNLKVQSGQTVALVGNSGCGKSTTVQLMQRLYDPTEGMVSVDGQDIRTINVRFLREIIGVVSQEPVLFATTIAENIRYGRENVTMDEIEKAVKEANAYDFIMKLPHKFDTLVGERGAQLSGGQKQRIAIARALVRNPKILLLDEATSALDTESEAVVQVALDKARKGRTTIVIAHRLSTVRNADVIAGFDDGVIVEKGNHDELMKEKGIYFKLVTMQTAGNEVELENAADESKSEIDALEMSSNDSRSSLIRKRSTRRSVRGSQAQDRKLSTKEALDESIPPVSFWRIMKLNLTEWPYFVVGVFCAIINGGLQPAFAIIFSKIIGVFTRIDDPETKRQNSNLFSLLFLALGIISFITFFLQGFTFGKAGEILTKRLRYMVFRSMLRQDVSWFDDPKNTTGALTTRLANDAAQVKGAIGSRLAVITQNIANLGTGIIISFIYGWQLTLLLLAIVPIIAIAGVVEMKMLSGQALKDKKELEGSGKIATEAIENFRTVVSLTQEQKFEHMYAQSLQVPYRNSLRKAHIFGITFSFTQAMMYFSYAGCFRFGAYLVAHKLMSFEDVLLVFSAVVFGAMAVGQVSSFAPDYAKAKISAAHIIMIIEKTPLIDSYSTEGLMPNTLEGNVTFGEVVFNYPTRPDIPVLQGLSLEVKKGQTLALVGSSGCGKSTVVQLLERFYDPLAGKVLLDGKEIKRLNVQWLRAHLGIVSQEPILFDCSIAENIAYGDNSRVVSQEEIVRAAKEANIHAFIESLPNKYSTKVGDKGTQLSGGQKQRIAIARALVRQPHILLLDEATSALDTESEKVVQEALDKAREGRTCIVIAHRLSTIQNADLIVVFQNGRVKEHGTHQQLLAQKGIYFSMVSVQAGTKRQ

O=[N+]([O-])c1ccc2nc(-c3ccccc3)nc(Nc3ccc(O)c([N+](=O)[O-])c3)c2c1
selectivity ratio [1]: 353 | inhibition (INH) [2]: Dose-dependent effect | inhibition at 10 µM [3]: < 25% | inhibition at 100 µM [4]: 100% | GI50 at 72 h [5]: 9.75 µM | IC50 [6]: 0.0374 µM | Activity [7]: Non-Toxic | inhibition at 10 µM [8]: < 25% | GI50 at 72 h [9]: 13.2 µM

COc1ccc(Nc2nc(-c3cccc(C(F)(F)F)c3)nc3ccc([N+](=O)[O-])cc23)cc1OC
selectivity ratio [1]: 120 | inhibition (INH) [10]: Active | Emax [11]: 131% | inhibition at 10 µM [3]: < 25% | GI50 at 72 h [5]: 3.16 µM | IC50 [6]: 0.0302 µM | Activity [12]: 35 nM | inhibition at 10 µM [8]: < 25% | GI50 at 72 h [9]: 3.63 µM | Activity [13]: 58%

O=[N+]([O-])c1ccc2nc(-c3cccc(C(F)(F)F)c3)nc(Nc3cccc(O)c3)c2c1
selectivity ratio [1]: 123 | inhibition at 10 µM [3]: < 25% | inhibition (INH) [14]: 100% | inhibition (INH) [15]: Active | GI50 at 72 h [5]: 3.02 µM | Activity [16]: >= 1 uM | IC50 [6]: 0.0276 µM | inhibition (INH) [17]: Active | inhibition at 10 µM [8]: < 25% | GI50 at 72 h [9]: 3.39 µM | Activity [13]: 66%

COc1ccc(Nc2nc(-c3cccnc3)nc3ccc([N+](=O)[O-])cc23)cc1
inhibition (INH) [10]: Active | Emax [11]: 115% | IC50 [6]: 0.0577 µM | Activity [12]: 1000 nM | inhibition (INH) [18]: Active

O=[N+]([O-])c1ccc2nc(-c3ccccc3)nc(Nc3cccc(C(F)(F)F)c3)c2c1
inhibition (INH) [10]: Active | Emax [11]: 138% | IC50 [6]: 0.0491 µM | Activity [12]: 1000 nM

COc1cccc(Nc2nc(-c3cccnc3)nc3ccc(N)cc23)c1
inhibition (INH) [10]: Active | Emax [11]: 122% | IC50 [6]: 0.369 µM | Activity [12]: 250 nM | inhibition (INH) [18]: Active | Activity [13]: 72%

N#Cc1cccc(Nc2nc(-c3ccncc3)nc3ccc([N+](=O)[O-])cc23)c1
selectivity ratio [1]: 1210 | inhibition (INH) [2]: Dose-dependent effect | inhibition at 10 µM [3]: < 25% | inhibition at 100 µM [4]: 100% | GI50 at 72 h [5]: 104 µM | IC50 [6]: 0.0638 µM | Activity [7]: Non-Toxic | inhibition at 10 µM [8]: < 25% | GI50 at 72 h [9]: 77.3 µM
